# CHRM5 PAM – human M5 muscarinic receptor positive allosteric modulators, primary screen, CHO-K1 cells, Fluo-8 calcium fluorescence; CHO-K1 hM5, ACh EC20 PAM; 0% = ACh EC20, 100% = ACh EC100; activation, % at 3 µM; 0.3% of 360,000 active;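 active = activation above the run cutoff, the mean activation of all test compounds plus 3 SD, cut at about 18% in these data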
#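 Test system: CHO-K1 hM5 cells / Doses: single-point, 3 µM nominal / Times: Post-acetylcholine fluorescence recording 140 s / Technique: Fluo-8 calcium fluorescence / Measure: Max/basal fluorescence ratio as % of EC20–EC100 ACh window / Benchmarks: low control EC20 acetylcholine (0%), high control EC100 acetylcholine (100%) / Replicates: one well per compound, no replicates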
# M5 antag – human M5 muscarinic receptor antagonists, primary screen, CHO cells, Fluo-8 calcium fluorescence | 0.59% of 360,000 active | CHO-hM5 cells, ACh EC80 | inhibition, % at 3 µM | Muscarinic acetylcholine receptor M5 (Homo sapiens), P08912;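 active = inhibition above a per-plate cutoff, the mean of that plate's test compounds plus 3 SD, cut at about 27% in these data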;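 also: 0% = acetylcholine EC80 with DMSO and 100% = DMSO without agonist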
# M4 antag – human M4 muscarinic receptor antagonists, primary screen, CHO cells, Fluo-8 calcium fluorescence; Muscarinic acetylcholine receptor M4 (Homo sapiens), P08173; CHO-hM4 cells, ACh EC80; inhibition, % at 3 µM; 0.73% of 360,000 active; AID 624125, 2012;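 active = inhibition above its plate's cutoff, the mean inhibition of sample wells plus 3 SD, cut at about 27% in these data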;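 also: 0% = acetylcholine EC80 with DMSO and 100% = DMSO without agonist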
# Target sequence (P08173 whole entry, looked up): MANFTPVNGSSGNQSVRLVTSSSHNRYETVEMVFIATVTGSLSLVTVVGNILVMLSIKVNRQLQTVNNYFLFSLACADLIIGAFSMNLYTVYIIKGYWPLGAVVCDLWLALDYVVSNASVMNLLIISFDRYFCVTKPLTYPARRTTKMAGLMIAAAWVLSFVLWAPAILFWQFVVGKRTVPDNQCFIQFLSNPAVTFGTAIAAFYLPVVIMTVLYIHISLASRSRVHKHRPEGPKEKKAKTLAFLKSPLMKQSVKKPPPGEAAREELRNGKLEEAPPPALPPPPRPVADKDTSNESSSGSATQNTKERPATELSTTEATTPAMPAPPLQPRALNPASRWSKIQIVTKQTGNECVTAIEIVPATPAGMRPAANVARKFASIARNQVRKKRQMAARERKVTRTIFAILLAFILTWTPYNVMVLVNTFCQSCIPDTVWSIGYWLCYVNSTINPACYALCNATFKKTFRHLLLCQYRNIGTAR
# CHRM5 agonist – human M5 muscarinic receptor agonists, primary screen, CHO-K1 cells, Fluo-8 calcium fluorescence | Muscarinic acetylcholine receptor M5 (Homo sapiens), P08912 | CHO-K1 hM5 cells; 0% DMSO wells, 100% maximal acetylcholine response | activation, % at 3 µM | 0.19% of 360,000 active;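 active = activation above the run's mean over test compounds plus 3 SD, cut at about 23% in these data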;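 also: signal is peak over basal fluorescence ratio across the kinetic read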
# M4 ag – human M4 muscarinic receptor agonists, primary screen, CHO-K1 cells, Fluo-8 calcium fluorescence; Muscarinic acetylcholine receptor M4 (Homo sapiens), P08173; activation, % at 3 µM; 0.14% of 360,000 active; CHO-K1 hM4/Gqi5; vehicle 0%, full acetylcholine response 100%; AID 624127, 2012;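 active = activation above the run mean over all test wells plus 3 SD, cut at about 32% in these data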;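 also: peak over basal fluorescence ratio per well then scaled between controls; 0% = DMSO wells and 100% = acetylcholine at EC100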
# M4 PAM – human M4 muscarinic receptor positive allosteric modulators, primary screen, CHO-K1 cells, Fluo-8 calcium fluorescence. AID 624126, 2012. 0.4% of 360,000 active. Muscarinic acetylcholine receptor M4 (Homo sapiens), P08173. CHO-K1 hM4/Gqi5, ACh EC20; 0% = ACh EC20, 100% = maximal ACh. activation, % at 3 µM;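 active = activation above its plate's cutoff, the mean activation of sample wells plus 3 SD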
# Starred values were filed as active, the others as inactive; ! = not active in a repeat. This is a sample that favours compounds with a hit; in the whole collection about 1.8% have one here.
SMILES,CHRM5 PAM,M5 antag,M4 antag,CHRM5 agonist,M4 ag,M4 PAM
C=CCN1CN(Cc2ccco2)CNC1=S,0.5,3.3,17.8,-0.6,0.1,-3.4
O=C(CNC(=O)c1nc[nH]c1C(=O)N1CCc2ccccc2C1)OCc1ccccc1,-29.9,27.0*,28.8*,-5.8,20.2,-7.4
CCOC(=O)c1sc(=S)n(-c2ccccc2)c1C,-13.4,15.8,1.6,-8.2,6.1,-6.3
CCc1nnc(NC(=O)CSc2nnc3nc(C)cc(C)n23)s1,0.1,9.9,-21.2,-3.0,1.8,18.4*
Cc1ccc(NC(=O)c2c(F)cccc2Cl)cc1S(=O)(=O)N1CCOCC1,-2.2,11.9,-3.9,2.5,4.8,-0.6
O=C(NCC1CCCO1)c1ccc(Oc2ccc([N+](=O)[O-])cc2)cc1 (stereo unspecified),-9.5,1.4,9.0,0.1,10.3,-10.0
Cc1nc(N)sc1C(=O)N/N=C/c1cccnc1,19.5*,-7.7,4.0,3.5,0.1,2.0
O=C([C@H]1O[C@@H](n2ccc(=O)[nH]c2=O)[C@H](O)[C@@H]1O)N1CCN(c2ccc(Cl)cn2)CC1,4.6,1.1,-9.3,1.2,1.6,7.8
CC1(C(=O)NS(=O)(=O)c2cccc(Cl)c2)CCN1C(=O)CC1CC1 (stereo unspecified),-0.4,4.3,-6.0,0.7,0.3,11.5
O=C(O)CCN1CC2([N+](=O)[O-])CC=C(OCCO)C([N+](=O)[O-])(C1)C2 (stereo unspecified),-4.4,7.9,0.2,-2.2,0.4,0.5
COc1ccc(/C=C2\SC(=S)N(CCC(=O)N(CCO)Cc3ccccc3)C2=O)cc1OC,7.6,-5.0,17.5,-1.8,5.1,37.1*
CN(Cc1ccccc1)C(=O)CN1CCN(C(c2ccccc2)c2ccccc2)CC1,-33.7,10.7,50.0*,-17.8,-0.4,-26.9
CN1CSC2=C(C#N)C(c3cccc(OCc4ccccc4)c3)CC(=O)N2C1 (stereo unspecified),-17.5,-5.7,-15.0,39.9*,5.2,-0.6
Cc1ccc(C(=O)NC2CC3CCCC(C2)N3C(=S)NCc2ccco2)cc1 (stereo unspecified),1.8,-13.7,-14.3,-5.9,1.2,21.4*
Cn1cc(Cl)c(C(=O)N/N=C/c2ccc3c4c(cccc24)CC3)n1,5.4,-18.2,-0.6,-3.2,1.7,7.9
Fc1cccc(Cc2c(-c3cccc(Cl)c3)nc3ccc(Cl)cn23)c1,-4.6,-8.4,-14.7,-0.6,-0.8,-4.6
Cc1ccc(NC(=O)c2ccccc2NS(=O)(=O)c2ccc(Cl)s2)cc1S(=O)(=O)N1CCOCC1,-19.9,31.8*,13.4,4.9,13.7,-10.3
CC(O)CN1C(=O)C(CC(=O)Nc2ccc(Cl)cc2)SC1=Nc1ccccc1 (stereo unspecified),-5.9,9.9,5.9,-1.9,12.4,-2.2
COC(=O)c1c(Sc2ccccc2)c2ccccc2n1C,-19.1,24.2,-3.6,57.5*,-0.8,-5.6
CCN1CCN(c2ncnc3c2nnn3Cc2ccccc2)CC1,-6.7,2.5,-5.8,-9.5,1.8,1.9
COc1ccc(CCNC(=O)c2cc3cc(F)ccc3nc2C)cc1OC,4.8,2.7,-8.9,8.4,3.2,-7.0
COc1ccc(N2CCN(Cc3nc(N)nc(Nc4ccccc4OC)n3)CC2)cc1,-7.0,-1.7,26.7*,0.1,-0.6,10.1
CC[N+](C)(CC)CCOC(=O)C1c2ccccc2Oc2ccccc21,-18.4,98.7*,99.3*,-1.6,0.7,-16.8
CCC(C)(C(=O)Nc1c(C)cccc1C)N(C)C(=O)c1ccc2ccccc2n1 (stereo unspecified),1.6,5.6,36.7*,-3.4,0.6,14.7
O=C(CN1CCOCC1)N1c2ccccc2Sc2ccc(Cl)cc21,-9.2,7.5,15.2,-3.2,-0.2,-8.4
SMILES,CHRM5 PAM,M5 antag,M4 antag,CHRM5 agonist,M4 ag,M4 PAM
O=S(=O)(c1cc(Br)ccc1Br)N1CCCCCC1,-1.3,0.8,-38.6,-4.0,-2.8,2.1
CN(NS(=O)(=O)c1ccc(Br)cc1)c1nc(C(F)(F)F)nc2ccccc12,-9.4,28.6*,-10.0,0.1,4.9,1.7
Cc1cccc(Cl)c1OCCCn1ccnc1,0.1,1.8,7.5,-16.4,0.5,-5.3
CCOC(=O)c1ccc(Oc2c(C)oc3c(CN4CCN(C)CC4)c(O)ccc3c2=O)cc1,-11.6,-1.1,32.8*,-6.7,0.1,-20.5
CCCN(C(=O)CSCc1ccccc1C)c1c(N)n(Cc2ccccc2)c(=O)[nH]c1=O,-3.0,2.2,-4.5,-0.9,1.7,17.4
Cc1c2c(nc3c(C(=O)NC4CC4)cnn13)CCCC2,5.7,-3.5,-0.6,-7.2,-2.2,2.8
CCOc1ccc(/C=N/NC(=O)CC(=O)NCc2ccccc2)cc1,27.5*,-2.4,-4.8,3.8,-0.2,6.6
O=C(O)c1ccc(Br)cn1,12.6,-4.8,-0.8,1.7,1.1,20.5*
CCOc1ccc(/C=C/C2=Cc3c(sc(NC(=O)CSc4n[nH]c(N)n4)c3C#N)C(C)(C)C2)cc1,8.1,22.7,47.3*,7.9,7.5,-1.8
O=c1c(/C=C(\O)c2ccccc2)nc2ccccc2n1-c1ccccc1,-1.3,5.4,38.6*,-1.3,26.2,3.7
Cc1cccc(Nc2nc(NCC3CCCO3)nc(N)c2[N+](=O)[O-])c1 (stereo unspecified),6.7,16.4,15.1,-1.6,2.2,23.5*
CN(CC(=O)Nc1ccccc1Br)C(=O)CN1CCN(Cc2cccc(Cl)c2)CC1,4.2,4.1,-5.3,-4.1,2.6,-6.3
CCOC(=O)CSc1nnc(CNC(=O)c2cccc(C)c2)n1C,3.0,1.7,4.1,0.1,3.0,15.2
COc1cccc(NC(=S)NC(=O)Cc2ccc(Cl)cc2)c1,0.9,11.9,-0.2,36.2*,29.2,-4.6
O=C(Cc1cc(=O)[nH][nH]1)N/N=C/C(Cl)=C/c1ccccc1,-0.8,-0.3,-3.5,-1.1,0.2,35.1*!

# From PubChem BioAssay
